Test results as given in ChEMBL document CHEMBL4732173, “Easily accessed nitroquinolones exhibiting potent and selective anti-tubercular activity” (Eur J Med Chem, 2021).

Assays:
Mycobacterium ulcerans = experiment: Antibacterial activity against Mycobacterium ulcerans assessed as bacterial metabolic acativity at 10 ug/ml incubated for 8 days followed by addition of Alamar blue for 3 days by Alamar blue dye based fluorescence analysis; assay type: functional; settings: dose 10 µg/ml; time 8 day
Summary of the method: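 Tested in triplicate. Remaining metabolic activity (%PC) was calculated as blank-corrected fluorescence of each treated well divided by that of the untreated control.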

[1] = Solubility of the compound in DMSO; assay type: physicochemical
[2] = Solubility of the compound in screening media; assay type: physicochemical

Structure (SMILES): COCCNC(=O)c1cn(Cc2cccc(Cl)c2)c2ccc([N+](=O)[O-])cc2c1=O
- Activity (Mycobacterium ulcerans): >90%
- solubility [1]: Insoluble
- solubility [2]: Soluble

Structure (SMILES): N#Cc1cccc(Cn2cc(C(=O)NCCNCCO)c(=O)c3cc([N+](=O)[O-])ccc32)c1
- Activity (Mycobacterium ulcerans): >90%
- solubility [1]: Insoluble
- solubility [2]: Soluble

Structure (SMILES): O=C(NO)c1cn(Cc2cccc(Br)c2)c2ccc([N+](=O)[O-])cc2c1=O
- solubility [1]: Insoluble
- solubility [2]: Soluble

Structure (SMILES): COCCNC(=O)c1cn(Cc2cccc(F)c2)c2ccc([N+](=O)[O-])cc2c1=O
- solubility [1]: Insoluble
- solubility [2]: Soluble

Structure (SMILES): O=C(NCCNCCO)c1cn(Cc2cccc(F)c2)c2ccc([N+](=O)[O-])cc2c1=O
- Activity (Mycobacterium ulcerans): >90%
- solubility [1]: Insoluble
- solubility [2]: Soluble

Structure (SMILES): N#Cc1ccc(Cn2cc(C(=O)NCCOCCO)c(=O)c3cc([N+](=O)[O-])ccc32)cc1
- solubility [1]: Insoluble
- solubility [2]: Soluble

Structure (SMILES): O=C(NCCOCCO)c1cn(Cc2cccc(Cl)c2)c2ccc([N+](=O)[O-])cc2c1=O
- solubility [1]: Insoluble
- solubility [2]: Soluble

Structure (SMILES): O=C(NCCOCCO)c1cn(Cc2ccc(F)cc2)c2ccc([N+](=O)[O-])cc2c1=O
- Activity (Mycobacterium ulcerans): >90%
- solubility [1]: Insoluble
- solubility [2]: Soluble

Structure (SMILES): N#Cc1cccc(Cn2cc(C(=O)NCCOCCO)c(=O)c3cc([N+](=O)[O-])ccc32)c1
- solubility [1]: Insoluble
- solubility [2]: Soluble

Structure (SMILES): O=C(NO)c1cn(Cc2cccc(F)c2)c2ccc([N+](=O)[O-])cc2c1=O
- solubility [1]: Insoluble
- solubility [2]: Soluble

Structure (SMILES): O=C(NCCOCCO)c1cn(Cc2cccc(F)c2)c2ccc([N+](=O)[O-])cc2c1=O
- solubility [1]: Insoluble
- solubility [2]: Soluble

Structure (SMILES): O=C(NCCN1CCOCC1)c1cn(Cc2cccc(F)c2)c2ccc([N+](=O)[O-])cc2c1=O
- solubility [1]: Insoluble
- solubility [2]: Soluble

Structure (SMILES): COCCNC(=O)c1cn(Cc2ccc(F)cc2)c2ccc([N+](=O)[O-])cc2c1=O
- Activity (Mycobacterium ulcerans): >90%
- solubility [1]: Insoluble
- solubility [2]: Soluble

Structure (SMILES): O=C(NCCN1CCOCC1)c1cn(Cc2cccc(Cl)c2)c2ccc([N+](=O)[O-])cc2c1=O
- solubility [1]: Insoluble
- solubility [2]: Soluble

Structure (SMILES): N#Cc1cccc(Cn2cc(C(=O)NO)c(=O)c3cc([N+](=O)[O-])ccc32)c1
- solubility [1]: Insoluble
- solubility [2]: Soluble

Structure (SMILES): O=C(NCCNCCO)c1cn(Cc2ccc(F)cc2)c2ccc([N+](=O)[O-])cc2c1=O
- Activity (Mycobacterium ulcerans): >90%
- solubility [1]: Insoluble
- solubility [2]: Soluble

Structure (SMILES): CCOC(=O)c1c[nH]c2c(C(F)(F)F)cc([N+](=O)[O-])cc2c1=O
- Activity (Mycobacterium ulcerans): >90%
- solubility [1]: Insoluble
- solubility [2]: Soluble

Structure (SMILES): N#Cc1cccc(Cn2cc(C(=O)O)c(=O)c3cc([N+](=O)[O-])ccc32)c1
- solubility [1]: Insoluble
- solubility [2]: Soluble

Structure (SMILES): O=C(NO)c1cn(Cc2cccc(Cl)c2)c2ccc([N+](=O)[O-])cc2c1=O
- solubility [1]: Insoluble
- solubility [2]: Soluble

Structure (SMILES): O=C(NCCN1CCOCC1)c1cn(Cc2cccc(Br)c2)c2ccc([N+](=O)[O-])cc2c1=O
- solubility [1]: Insoluble
- solubility [2]: Soluble

Structure (SMILES): N#Cc1ccc(Cn2cc(C(=O)NCCNCCO)c(=O)c3cc([N+](=O)[O-])ccc32)cc1
- solubility [1]: Insoluble
- solubility [2]: Soluble

Structure (SMILES): COCCNC(=O)c1cn(Cc2ccc(C#N)cc2)c2ccc([N+](=O)[O-])cc2c1=O
- solubility [1]: Insoluble
- solubility [2]: Soluble

Structure (SMILES): COCCNC(=O)c1cn(Cc2cccc(C#N)c2)c2ccc([N+](=O)[O-])cc2c1=O
- solubility [1]: Insoluble
- solubility [2]: Soluble
